We go through 10 compounds from PubChem BioAssay.

Test [1] is described as follows: inhibitors of TNFa-induced NFkB p65 translocation, primary screen, imaging, HUVEC, MLSMR starter and 10KST1 sets (AID 438).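 For inhibition: signal is the nuclear over cytoplasmic p65 intensity ratio per well.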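 Note: compound added about 3h40 before a 20 min TNFalpha stimulation.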 As to conditions: HUVEC TNFa-induced p65 nuclear translocation; cell count: measured here: nuclei count (cytotoxicity indicator), at 2.08 µM; inhibition: at 2 µM, stronger effect = higher value, 0% TNFa-plus-vehicle, 100% no-TNFa wells.
Test [2] can be described thus: reduction of polyQ htt aggregates in cells – imaging, exon1htt(103Q)mCFP cells, high-content imaging, primary screen (AID 483;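 active = visual image review flags a hit and inhibition of aggregation exceeds 20%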;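 note: compound exposure lasted 3 days before fixation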;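 for nuclei count: percent of the per-plate median nuclei count of sample wells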). Particulars: exon1htt(103Q)mCFP cell line, aggregate imaging, at 2 µM; inhibition of aggregation: stronger effect = higher value; nuclei count: measured here: cell count, toxicity.
Test [3] can be described thus: endothelial E-selectin expression blockers – imaging, HUVEC, immunofluorescence, MLSMR starter and 10KST1 sets, primary screen (AID 487;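 active = visually confirmed hit in the image check and inhibition above 20%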;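 for inhibition: signal is fraction of cell area covered by stained E-selectin grains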;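 for nuclei count: 100% = median nuclei count of all wells on the same plate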). Particulars: HUVEC TNFalpha-induced E-selectin immunofluorescence imaging, at 2 µM; inhibition: stronger effect = higher value; nuclei count: measured here: cell number, toxicity.
Test [4] has as its target Voltage-gated potassium channel subunit beta-2 (Rattus norvegicus) (UniProt P62483). In words: inhibitors of rat Kvbeta2 reductase activity – biochemical, NADPH fluorescence, primary screen (AID 622;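 active = fluorescence slope higher than the sample average by over 3 SD, cut at about -0.22 in these data, passing the limit was not always enough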;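 note: slope of raw intensity against log time taken from 70 to 1610 s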). As to conditions: recombinant KvBeta, 4-cyanobenzaldehyde reduction, at 10 µM, stronger effect = higher value.
Test [5] has the same target. The test is described as follows: enhancers of rat Kvbeta2 NADPH turnover – biochemical, NADPH fluorescence, primary screen (AID 623;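 active = NADPH fluorescence slope more negative than the mean of all samples by about 3 SD, 99.7% confidence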;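 note: fluorescence intensity change per second fitted from 20 to 320 s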). Particulars: Recombinant KvBeta, NADPH fluorescence decrease slope, 10 min; at 10 µM; stronger effect = lower value.
Test [6] concerns the target Muscarinic acetylcholine receptor M4 (Homo sapiens) (UniProt P08173). The test is described as follows: M4-linked GIRK flux change, two-sided – cell-based, HEK293 M4/GIRK, thallium flux, BTC-AM, M4 allosteric agonist project, primary screen (AID 625;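 active = fluorescence slope after compound addition differing from the mean of all tested samples at 99.7% confidence, mostly higher but some lower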;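 note: thallium influx through GIRK channels coupled to M4 in HEK293 cells with BTC-AM dye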). Particulars: at 10 µM, actives lie on both sides. The method in brief:
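Material: M4/GIRK1/GIRK2 stable HEK293 cell line. Medium: pH 7.3 thallium assay buffer. Dosing: single compound concentration, 10 µM final. Schedule: 1 h dye loading, 2 min kinetic read. Measured by: kinetic fluorescence with BTC-AM dye. Read-out: post-addition slope, 15–24 s, of baseline-normalized fluorescence. Benchmarks: carbachol and DMSO controls.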

A short description of test [7]: blockers of RIG-like receptor reporter activation – cell-based, Sendai virus stimulus, luciferase, 10K MLSCN set, TLR/RLR signaling modifier project, primary screen (AID 602276;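 active = inhibition at or above 50% at 10 µM; inactive = inhibition below 50%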;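 note: firefly luciferase from ISG56 promoter only with Renilla not read in this screen; 0% = Sendai virus plus DMSO and 100% = medium plus DMSO without virus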). Particulars: HEK293 RL24 IRF3 luciferase reporter, at 10 µM, stronger effect = higher value. Background: A reporter such as luciferase makes a cellular process visible.
The nature of test [8]: TLR3 IRF3 reporter activation blockers – cell-based, poly I:C stimulus, luciferase, 10K MLSCN set, primary screen (AID 602277;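 active = inhibition of the reporter signal at or above 50%; inactive = inhibition below 50%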). Particulars: HEK293-TLR3 RL24 IRF3 luciferase reporter, at 10 µM, stronger effect = higher value.

SMILES strings stand for the structures. Active and inactive are the calls of the source.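 Rule for the calls, unless noted: active = inhibition above 20% together with a positive visual image hit; inconclusive = visual image hit but inhibition not above 20%; inactive = no visual image hit.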

For orientation: inhibition means the change of the read-out against control, counted positive when it falls.

Chain of Muscarinic acetylcholine receptor M4 (Homo sapiens) (P08173 whole entry, looked up): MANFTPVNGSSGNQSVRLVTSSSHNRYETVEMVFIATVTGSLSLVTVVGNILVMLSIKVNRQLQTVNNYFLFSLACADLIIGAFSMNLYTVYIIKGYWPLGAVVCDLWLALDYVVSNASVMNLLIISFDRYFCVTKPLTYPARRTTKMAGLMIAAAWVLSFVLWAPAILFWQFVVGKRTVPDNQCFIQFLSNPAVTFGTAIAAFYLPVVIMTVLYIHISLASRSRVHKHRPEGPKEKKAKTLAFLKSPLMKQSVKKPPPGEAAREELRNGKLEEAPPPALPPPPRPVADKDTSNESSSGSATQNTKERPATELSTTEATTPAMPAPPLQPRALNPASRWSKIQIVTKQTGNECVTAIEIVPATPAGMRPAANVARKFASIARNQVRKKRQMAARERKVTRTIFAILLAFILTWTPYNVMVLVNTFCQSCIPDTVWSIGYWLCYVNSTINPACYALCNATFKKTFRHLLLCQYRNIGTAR
Chain of Voltage-gated potassium channel subunit beta-2 (Rattus norvegicus) (P62483 whole entry, looked up): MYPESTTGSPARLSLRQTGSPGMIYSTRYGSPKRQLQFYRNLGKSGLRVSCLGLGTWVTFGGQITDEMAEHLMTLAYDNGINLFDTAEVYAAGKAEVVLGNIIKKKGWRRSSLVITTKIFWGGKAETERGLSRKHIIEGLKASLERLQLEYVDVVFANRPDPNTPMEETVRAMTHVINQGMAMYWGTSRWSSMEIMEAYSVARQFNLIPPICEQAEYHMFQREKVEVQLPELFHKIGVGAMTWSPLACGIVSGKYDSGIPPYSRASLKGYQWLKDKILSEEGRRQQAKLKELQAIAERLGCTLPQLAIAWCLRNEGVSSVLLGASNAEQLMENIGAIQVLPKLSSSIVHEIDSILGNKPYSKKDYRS

Regarding `COc1cccc(C(=O)Nc2cccc(C(=O)N3CCOCC3)c2)c1`, the cell count in test [1] was determined as 354. For the same compound, the inhibition is 1.6% (inactive) in test [1], -121% (inactive) in test [3], 3.67% (inactive) in test [7] and 1.87% (inactive) in test [8]. In addition, the inhibition of aggregation in test [2] is 0.9% (inactive). The nuclei count is 76% in test [2] and 95% in test [3]. The fluorescence slope in test [4] was -0.564 (inactive); in test [6], 0.00825 (inactive). Further, the NADPH fluorescence slope in test [5] was -3.3e-05 (inactive).
As for `CSc1nnc2n(CCc3ccccc3)c(=O)c3c4c(sc3n12)CCCC4`, the cell count in test [1] amounted to 295. Further, the inhibition in test [1] was -21.3% (inactive); in test [3] it was -22% (inactive); in test [7], 7.14% (inactive); in test [8], -1.7% (inactive). For the same compound, the inhibition of aggregation in test [2] is -2.1% (inactive). Besides, the nuclei count stood at 106% in test [2] and 112% in test [3]. For the same compound, the fluorescence slope in test [4] is -0.476 (inactive); in test [6], 0.00521 (inactive). Moreover, the NADPH fluorescence slope in test [5] is -2.9e-05 (inactive).
As for `COc1ccc(C(CNC(=O)CN2C(=O)NC3(CC(C)CC(C)(C)C3)C2=O)N2CCOCC2)cc1` (stereo not given), the cell count in test [1] is 427. The inhibition in test [1] was 8.4% (inactive); in test [3], -57% (inactive); in test [7], -2.17% (inactive); in test [8] it was -5.07% (inactive). For the same compound, the inhibition of aggregation in test [2] is 13.7% (inactive). Besides, the nuclei count in test [2] was determined as 97.7%; in test [3], 115%. The fluorescence slope in test [4] is -0.413 (inactive); in test [6], 0.00559 (inactive). Also, the NADPH fluorescence slope in test [5] is 3.8e-05 (inactive).
For `O=C(c1ccco1)N1CCN(CC(=O)N(C2CCCCC2)C2CCS(=O)(=O)C2)CC1` (stereo not given), the cell count in test [1] amounted to 311. Also, the inhibition in test [1] is -5.7% (inactive); in test [3] it was -28.9% (inactive); in test [7], 7.31% (inactive); in test [8] it was 12.1% (inactive). Besides, in test [2], the inhibition of aggregation is -12.8% (inactive). In addition, the results for the nuclei count in test [2] and in test [3] were 75.5% and 110%, respectively. The fluorescence slope was -0.565 (inactive) in test [4] and 0.00633 (inactive) in test [6]. Further, the NADPH fluorescence slope in test [5] is -5.3e-05 (inactive).
In the case of `CCOC(=O)c1ccc(NC(=O)CCc2nc(-c3ccc(C)cc3)no2)cc1`, in test [1], the cell count was 368. The inhibition was 0.7% (inactive) in test [1], -32.9% (inactive) in test [3], 11.4% (inactive) in test [7] and -5.93% (inactive) in test [8]. Further, the inhibition of aggregation in test [2] was 21.5% (inactive). For the same compound, the nuclei count in test [2] came out at 103%; in test [3], 116%. The fluorescence slope in test [4] was -0.556 (inactive); in test [6] it was 0.0041 (inactive). The NADPH fluorescence slope in test [5] was -2.2e-05 (inactive).
As to `FC(F)(F)C(F)(F)C(F)(F)c1nnc2ccc(N3CCOCC3)nn12`, in test [1], the cell count stood at 420. Further, the inhibition in test [1] was 7.9% (inactive); in test [3], -41.2% (inactive); in test [7], -12% (inactive); in test [8], -3.61% (inactive). Besides, in test [2], the inhibition of aggregation was -8.6% (inactive). In addition, the nuclei count in test [2] came to 102%; in test [3], 111%. In addition, the fluorescence slope was -0.51 (inactive) in test [4] and 0.0046 (inactive) in test [6]. In addition, the NADPH fluorescence slope in test [5] was 7.7e-05 (inactive).
With `COc1ccc(-n2ncc3c(NCc4ccccn4)ncnc32)cc1`, the cell count in test [1] came out at 463. Moreover, the inhibition was -1.9% (inactive) in test [1], 14.4% (inactive) in test [3], -12.7% (inactive) in test [7] and -61.6% (inactive) in test [8]. Moreover, the inhibition of aggregation in test [2] was 7.6% (inactive). The nuclei count in test [2] is 94%; in test [3], 102%. The values for the fluorescence slope in test [4] and in test [6] were -0.541 (inactive) and 0.0051 (inactive), respectively. For the same compound, the NADPH fluorescence slope in test [5] is -4e-05 (inactive).
Consider `O=C(NCCN1CCOCC1)c1csc2c1CCCC2`, for which the cell count in test [1] was 643. Further, the inhibition in test [1] is -24.5% (inactive); in test [3] it was -109% (inactive); in test [7], 12.1% (inactive); in test [8], 2.09% (inactive). For the same compound, the inhibition of aggregation in test [2] was 22.6% (inactive). Also, the values for the nuclei count in test [2] and in test [3] were 109% and 116%, respectively. Besides, the fluorescence slope was -0.257 (inactive) in test [4] and 0.0063 (inactive) in test [6]. For the same compound, in test [5], the NADPH fluorescence slope was -1.1e-05 (inactive).
On to `COC(=O)c1cc(O)c(OCc2ccccc2)c(O)c1`, for which the cell count in test [1] was found to be 775. Further, the inhibition in test [1] was -2.2% (inactive); in test [3], -8.4% (inactive); in test [7], -22% (inactive); in test [8], -58.4% (inactive). Also, the inhibition of aggregation in test [2] was 20.1% (inactive). Further, the nuclei count in test [2] and in test [3] was 112% throughout. For the same compound, the fluorescence slope in test [4] was -0.552 (inactive); in test [6], 0.00449 (inactive). Also, the NADPH fluorescence slope in test [5] was 4.3e-05 (inactive).
Regarding `CCN(CC)c1ccc(CNc2ccc(Br)cn2)cc1`, the cell count in test [1] came out at 388. For the same compound, the inhibition was -2.4% (inactive) in test [1], -74.6% (inactive) in test [3], -41.1% (inactive) in test [7] and -92.7% (inactive) in test [8]. Further, the inhibition of aggregation in test [2] is -13.8% (inactive). Further, the nuclei count in test [2] stood at 101%; in test [3] it was 122%. Also, the fluorescence slope in test [4] is -0.546 (inactive); in test [6], 0.00212 (inactive). Moreover, the NADPH fluorescence slope in test [5] is -0.000144 (inactive).
